# Assay outcomes (PubChem)
# The list is not random: actives were taken first. Their share in the collection is about 5.9%.
# DAT uptake mod – human DAT dopamine uptake with cocaine, either direction | LLC-PK1 hDAT cells, [14C]-dopamine uptake with cocaine IC80; actives deviate in either direction | AID 449768 | Q01959 | B-score at 10 µM | 1.3% of 110,000 active;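 active = Z score or B-score, a plate-position-corrected score, falls beyond the plate's 99.7% confidence bounds, in either direction; inactive = both scores lie inside the 99.7% bounds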;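 note: scored against the spread of the other compound wells on the same plate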
# Cav3 T inh – inhibitors of human Cav3.2 T-type calcium channel; O95180; Cav3.2-expressing cells, Fluo-4 calcium fluorescence FDSS; stronger effect = lower value; 4% of 100,000 active; AID 449739; B-score at 10 µM;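 active = single-dose well whose peak fluorescence ratio is a statistical outlier from its plate by either plate-standardised score or position-corrected B-score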
# Phagocyt inh – macrophage phagocytosis inhibition; AID 1029; 0.07% of 110,000 active; inhibition, % at 5 µM; J774A.1 macrophage IgG-bead phagocytosis, imaging;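 active = inhibition above the mean of the plate negative controls plus 5 SD, cut at about 13% in these data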;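 note: phagocytic index as fraction of beads internalized from green versus red external bead signal; plate controls were DMSO negative control for no effect and cytochalasin-D positive control for full effect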
# PTK2B oligo ant – antagonists of human Pyk2 oligomerization | 0.83% of 99,000 active | z-score (the deposit names both 25 µM and 10 µM) | Q293 cells, Pyk2 FERM NanoBiT luminescence; stronger effect = lower value | Q14289;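 active = Z-score of -3 or lower, scaled per plate to the spread of control and sample wells; inactive = z-score above -3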;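 note: negative z-score means lost luminescence so less FERM oligomerization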
# Measles CPE – protection of cells from measles virus. protection (pct of control), % at 4 µM. 1.5% of 140,000 active. Measles virus-infected cells, CPE protection, absorbance. AID 841; in the data active = protection mostly above about 24%, no sharp cut-off; inactive = mostly below about 26%
# Rev-RRE block – disrupts HIV-1 Rev binding to RRE RNA | P05866 | Rev peptide-RRE RNA binding, FRET | inhibition, % at 8 µM | 0.79% of 97,000 active | AID 704;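 active = inhibition above the screen-wide mean plus 3 SD, cut at about 35% in these data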;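 note: 0% = median DMSO wells and 100% = median Neomycin B control wells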
#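 Assay system: Rev peptide and RRE RNA, both fluorescently labelled; times: 5 min preincubation and 15 min binding, 25 °C; detection: FRET, ex 480 nm, em 540 and 671 nm; read-out basis: % inhibition from 671/540 nm acceptor-to-donor ratio, scaled between controls; benchmarks: DMSO low control, neomycin B high control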
# Active calls of the source: *; . = no result shown; [ ] = dose if it differs, or a comment.
SMILES,DAT uptake mod,Cav3 T inh,Phagocyt inh,PTK2B oligo ant,Measles CPE,Rev-RRE block
O=C(CSc1nnc(CNc2ccc(F)cc2)o1)N1CCCc2ccccc21,-0.011,-5.3*,2,0.13,3,.
CSc1nc(-c2ccc(Cl)cc2)nn1C(=O)c1ccco1,-0.049,-0.2,-1,-0.04,52*,0
N#C/C(=C/c1ccc(N2CCCCCC2)o1)c1cccc(F)c1,0.21,-4.3*,-1,1.1,5,105*[fluorescence artefact?]
CC(C)C(c1nnnn1C(C)(C)C)N1CCC(Cc2ccccc2)CC1 (stereo not given),.,.,0,.,6,.
Cc1ccc(CN2CCNC2=O)cc1,-0.045,-0.12,-2,0.26,10,2
O=C(Nc1cccc(S(=O)(=O)N2CCOCC2)c1)c1ccco1,-1.2,-0.16,0,-0.12,22,5
COc1ccc(/C=C/c2ccncc2)c2ccccc12,0.37,-1.8,0,-0.92,26,141*[fluorescence artefact?]
Cc1ccccc1-n1nc2c(c1NC(=O)c1c(-c3ccccc3Cl)noc1C)CSC2,0.0019,-5.9*,2,-0.75,3,8
CCOc1ccc(NC(=O)CC(c2ccccc2)c2ccc(F)cc2)cc1 (stereo not given),.,.,-8,.,2,.
COc1ccc(-c2cc3nc(C)cc(NCCO)n3n2)cc1,-0.14,-0.18,0,-0.68,11,1
Cc1ccc(S(=O)(=O)N(Cc2ccc(Cl)cc2)c2ccccc2C(=O)NCc2ccco2)cc1,.,.,-4,.,22,.
CCCCCCn1c(N2CCN(c3cccc(Cl)c3)CC2)nc2c1c(=O)[nH]c(=O)n2C,0.31,-1.9,.,-0.76,4,-2
CCc1ccc(C(=O)CN2CCSC2=N)cc1,.,.,0,.,11,.
Cc1nnc(SCC(=O)Nc2ccccc2C(=O)NC2CC2)s1,.,.,-4,.,4,.
CCOC(=O)C1=C(C)N(CCCC(=O)O)C(=O)NC1c1ccc(Br)cc1 (stereo not given),-0.41,0.63,.,.,.,.
COc1ccnc(CSC(N)=Nc2cccc(C(F)(F)F)c2)c1,.,.,-1,0.96,18,.
CC[C@H]1CC2CN3CCc4c([nH]c5c([C@H]6C[C@H]7[C@H](CC)CN(C)[C@@H](Cc8c6[nH]c6ccccc86)[C@H]7C(=O)OC)c(OC)ccc45)C(C(=O)OC)(C2)C13,-0.76,-3.8*,.,.,.,.
CC(=O)Nc1ccc(S(=O)(=O)/N=C2\SCCN2S(=O)(=O)c2ccc(NC(C)=O)cc2)cc1,.,.,.,0.67,4,3
O=S1(=O)CCC(NC(=S)NCCNC(=S)NC2CCS(=O)(=O)C2)C1 (stereo not given),.,.,-6,.,28*,.
Cc1cccc(OCc2nc(C#N)c(NCc3ccc4c(c3)OCO4)o2)c1,0.002,-6.8*,0,1.4,5,13
O=C(NCc1cccc(Br)c1)C1CC(c2ccc(C(F)(F)F)cc2)=NO1 (stereo not given),-0.097,-1.2,.,.,.,.
O=C(Nc1cccc(S(=O)(=O)C(F)F)c1)c1ccc(Cl)c(S(=O)(=O)N2CCOCC2)c1,-0.14,-0.58,0,-3*,24,.
CC(=O)Nc1sc2c(c1C(c1ccccc1)N1CCOCC1)CCCC2 (stereo not given),-0.22,-6.3*,.,-0.39,34,3
CCOc1ccc(NC(=O)CSc2nc(-c3cccs3)cc(C(F)(F)F)n2)c([N+](=O)[O-])c1,.,.,.,.,10,.
O=C1NC(=O)C2(COC(c3cccnc3)OC2)S1 (stereo not given),.,.,.,.,18,.
SMILES,DAT uptake mod,Cav3 T inh,Phagocyt inh,PTK2B oligo ant,Measles CPE,Rev-RRE block
COCC(=O)Nc1nc2n(n1)C(c1ccc(Cl)cc1)CC(c1ccc(OC)cc1)N2 (stereo not given),-0.034,-1.1,-1,-1.6,17,36*
CCc1ccccc1Nc1nc(N)nc(COC(=O)c2cccn2C)n1,0.17,-0.15,-1,-2.3,78*,8
CCc1cc2ccc(C)cc2nc1SCC(=O)N1CCN(C(=O)c2ccco2)CC1,0.29,-5.1*,-2,0.45,9,9
CCn1c(CNc2ccc(Cl)cc2)nnc1SCc1ccc(Cl)cc1,-0.29,-3.5*,.,-0.14,2,17
OCC[C@@H]1C[C@H](O)[C@@H](O)[C@@]2(CCCO2)O1,-0.17,0.035,.,.,.,.
CCC(=O)NC(=S)N1CCN(c2ccc([N+](=O)[O-])cc2Cl)CC1,-0.017,0.86,.,1.9,29*,1
O=C(c1ccc(N2CCCCC2)c([N+](=O)[O-])c1)N(Cc1ccccc1)c1ccccn1,-0.34,-4.5*,.,-1.5,2,13
O=C1c2ccccc2-c2onc3ccc(NCc4ccco4)c1c23,0.081,-4.1*,0,-1.9,20,.
CCOC(=O)/C(C(=O)Nc1ccccc1Cl)=C1/NC(C)(C)Cc2ccccc21,2.8*,-1.6,-1,-0.58,7,-4
Cc1ccc(-c2nc(N)sc2-c2ccccc2)cc1C,.,.,-4,.,3,.
Cc1ccc(CN2CCN(/N=C/c3cc(Br)cc(Br)c3O)CC2)c(C)c1,.,.,-17,.,5,.
COc1ccccc1NC(=O)N(Cc1ccco1)Cc1cc2ccc(C)c(C)c2[nH]c1=O,2.6*,-6.7*,2,0.83,4,3
N#C/C(=C/c1ccc(N2CCCCC2)o1)C(=O)Nc1ccc(Cl)cc1,0.77,-0.98,-1,0.99,16,139*[fluorescence artefact?]
CCCCn1c(CCC)nc([N+](=O)[O-])c1Sc1ccc(Cl)cn1,0.16,-9*,.,-0.99,8,12
CCOC(=O)C1=C(c2ccccc2)Nc2ncnn2C1c1cccc(OC)c1OC (stereo not given),-0.81,3.4*,0,-1.1,5,7
CN1CCc2c(sc3c2C(=O)NC(c2cccs2)N3)C1 (stereo not given),-0.27,0.16,0,0.95,21,67*
CC(=O)Nc1ccc(S(=O)(=O)c2ccc(N)cc2)cc1N,-0.21,0.18,.,.,10,3
Cc1cc(C(=O)CN2C(=O)NC3(CCCc4ccccc43)C2=O)c(C)n1Cc1ccccc1 (stereo not given),1.6,-4.4*,-2,0.36,2,9
O=C(O)[C@@H]1CCCC[C@@H]1C(=O)N1CCc2ccccc2C1CN1C(=O)c2ccccc2C1=O (stereo not given in full),0.0062,-0.07,2,1.5,64*,3
CN(C)CCSc1nnc2sc3ccccc3n12,0.41,0.24,-2,0.36,8,5
O=C(COC(=O)c1ccc(S(=O)(=O)Nc2ccccc2)cc1)NCc1ccco1,-0.63,-0.78,0,2.1,5,3
CCOC(=O)C1=C(C)N(CCCC(=O)O)C(=O)NC1c1cc2ccccc2c2ccccc12 (stereo not given),-0.26,0.28,.,.,.,.
COc1ccc(CCNc2oc(-c3ccccc3OC)nc2C#N)cc1,1.4,0.054,0,-1,5,8
C=C(C)CNC(=S)Nc1sc2c(c1C(=O)OCC)CC(C)(C)OC2,.,.,-9,.,4,.
CCc1ccc(NSc2ccccc2[N+](=O)[O-])cc1,0.067,-0.89,0,-3*,7,16
COc1ccc(SC[C@H](CC(C)C)N2CCN(CCc3ccccc3)CCC2=O)cc1,2,-2.5,.,.,.,.
